# Source: PubChem BioAssay (The Scripps Research Institute Molecular Screening Center)
# Only some compounds are listed: those with a hit (about 2.4% of all), similar ones and a draw of the others.
# S1P4 antag – antagonists of human S1P4 receptor | O95977 | S1P4-expressing cells, antagonist mode, reporter read-out | inhibition, % at 4.98 µM | 220,000 tested, 0.26% active | AID 1510; in the data active = inhibition above about 29%
# NPY Y1 blocker – NPY-Y1 (human) receptor antagonism; P25929; HEK293-CNG Y1 cells, membrane potential fluorescence; NPY at EC95, then isoproterenol; inhibition, % at 3.6 µM; 200,000 tested, 1% active; AID 1040;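 active = inhibition above the campaign mean inhibition of all tested compounds plus 3 SD, cut at about 20% in these data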
# Target sequence (P25929 whole entry, looked up): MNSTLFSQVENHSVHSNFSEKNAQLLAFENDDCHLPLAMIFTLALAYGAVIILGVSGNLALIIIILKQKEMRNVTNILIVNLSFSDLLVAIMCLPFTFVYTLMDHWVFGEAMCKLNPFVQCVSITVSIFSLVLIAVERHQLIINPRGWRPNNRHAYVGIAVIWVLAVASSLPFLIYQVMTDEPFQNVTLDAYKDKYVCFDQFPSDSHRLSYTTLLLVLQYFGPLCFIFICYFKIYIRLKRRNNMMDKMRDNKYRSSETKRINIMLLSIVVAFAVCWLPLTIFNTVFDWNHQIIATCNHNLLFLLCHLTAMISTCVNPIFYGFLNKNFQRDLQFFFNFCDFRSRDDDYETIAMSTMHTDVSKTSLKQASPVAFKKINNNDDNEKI
#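 Test system: HEK293 cells co-expressing NPY Y1 receptor and cyclic-nucleotide gated channel; Also added: NPY (25 nM), isoproterenol (1 µM), Ro 20-1724 (25 µM); Compound dosing: one concentration, 3.6 µM, in 0.4% DMSO; Timing: dye 3 h, compound 60 min room temperature, stimulation 45 min; Technique: Membrane-potential fluorescent dye readout.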
# NPY1 pot ag – potentiators or agonists of human neuropeptide Y receptor Y1. 220,000 tested, 0.37% active. activation, % at 3.6 µM. NPY-Y1 expressing cells, potentiator/agonist activation. P25929; in the data active = activation above about 33%, passing the limit was not always enough;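 note: cells stimulated with NPY at EC10 then isoproterenol at EC100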
# NPY Y2 blocker – NPY-Y2 (human) receptor antagonism. P49146. NPY-Y2 expressing cells, antagonist mode. inhibition, % at 2.7 µM. 140,000 tested, 0.99% active
# NPY-Y2 PAM-ag – human NPY-Y2 potentiation or agonism, primary screen; P49146; cells expressing NPY-Y2, potentiator/agonist read-out; activation, % at 3.6 µM; 220,000 tested, 0.45% active; AID 1359; in the data active = activation above about 27%;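 note: cells stimulated with NPY near EC25 plus isoproterenol at EC100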
# S1P4 agonist – activates the human S1P4 receptor. 220,000 tested, 0.35% active. O95977. AID 1509. S1P4-expressing cell line, agonist reporter assay. activation, % at 4.98 µM; in the data active = activation above about 11%
# NPY1 antag conf – human NPY-Y1 antagonism, confirmation | 1,200 tested, 21% active | AID 1254 | HEK293-CNG NPY-Y1, membrane potential fluorescence, cAMP; NPY challenge against isoproterenol-raised cAMP | shares compounds with NPY Y1 blocker | inhibition, % at 3.6 µM; in the data active = inhibition above about 20%
# NPY2 antag ctr – human NPY-Y2 antagonism in NPY-Y1 counter-screen. shares compounds with NPY Y1 blocker. HEK293 NPY-Y2 CNG membrane potential fluorescence; cells given NPY, then isoproterenol. inhibition, % at 3.6 µM. 1,200 tested, 28% active. AID 1255
# A number is an active result; n = inactive; x = no result shown. Cut-off read from the data, not from the text of the source, unless noted: active = inhibition above about 17%; inactive = the rest.
SMILES,S1P4 antag,NPY Y1 blocker,NPY1 pot ag,NPY Y2 blocker,NPY-Y2 PAM-ag,S1P4 agonist,NPY1 antag conf,NPY2 antag ctr
CC(C)CCn1c(Oc2ccccc2Cl)nc2c1c(=O)n(C)c(=O)n2C,n,36,n,n,n,n,n,n
N#CC(C(=O)C12CC3CC(CC(C3)C1)C2)c1nc2ccccc2[nH]1 (configuration not stated),n,n,n,n,n,n,x,x
CCOC(Cn1ccc(=O)[nH]c1=O)OCC,n,x,n,x,n,n,x,x
O=C(NC1CCCCCC1)c1ccc2nc3cc(Cl)ccc3c(=O)n2c1,n,n,n,x,n,n,x,x
COc1ccc(/C(C)=N/NC(=O)CNC(=O)CCc2ccccc2)c(OC)c1,n,x,n,x,n,n,x,x
CCC(=O)c1c(NCCc2ccccc2)cc(C)oc1=O,n,n,n,x,n,n,x,x
Cc1oc(-c2ccc(Cl)cc2)nc1CN1CCC(C(=O)NCCCN2CCOCC2)CC1,n,23,n,n,n,n,n,n
CSc1nsc(SCC(=O)N2CCN(c3ccccc3)CC2)n1,n,29,n,n,n,n,n,n
COc1ccc(/C=C/CN2CCC(CO)(Cc3ccccc3Cl)CC2)cc1,n,30,n,x,n,n,n,18
Cc1ccc(Cc2cnc(NC(=O)/C(C#N)=C/c3ccc(-c4ccccc4[N+](=O)[O-])o3)s2)cc1,n,27,n,n,n,n,50,46
O=C(Nc1ncc(Cc2ccc(SC(F)F)cc2)s1)c1ccccc1,n,21,n,n,n,n,n,n
CC1CCN(CCCNC(=O)c2cn(C)c3ccc(S(=O)(=O)N4CCCC4)cc3c2=O)CC1,n,28.2,n,n,n,n,n,n
COc1ccc(CC2(CO)CCN(C(C)Cc3ccc(Cl)cc3)CC2)cc1 (configuration not stated),n,26.3,n,x,n,n,n,21.5
COCn1c(-c2ccc(OC)c(OC)c2)nc2ccccc21,n,n,n,n,n,n,x,x
Cc1cc(C)nc(NC(=O)c2cc(Br)ccc2Cl)n1,n,n,n,x,n,n,x,x
COc1ccc(CN(C(=O)c2cc(=O)c3cc(C)cc(C)c3o2)C2CCS(=O)(=O)C2)cc1 (configuration not stated),n,x,n,x,n,n,x,x
Cc1cc2cc(C)c(NCCNC(=O)c3cccs3)nc2cc1C,n,56,n,x,n,n,43,65
CC(C)COc1ccc(Br)cc1CNC(C)(C)C,n,28,n,x,n,n,n,n
COc1ccccc1CN(Cc1cc2cc(C)ccc2[nH]c1=O)Cc1nnnn1Cc1ccco1,n,33,n,n,n,n,21,n
Cc1cccc[n+]1CCCCCCCCCC[n+]1ccccc1C,n,n,n,x,n,n,x,x
Cc1ccc(Cc2cnc(N3C(=N)SC(C)C3=O)s2)cc1 (configuration not stated),n,26,n,x,n,n,n,n
CC(=O)c1cn(S(=O)(=O)c2ccccc2)c2ccccc12,n,n,n,n,n,n,x,x
N#Cc1nc(COc2ccc(Cl)cc2Cl)oc1N1CCOCC1,n,n,n,n,n,n,x,x
CCC(c1nnnn1C(C)(C)C)N1CCN(c2cc(Cl)ccc2C)CC1 (configuration not stated),n,25,n,n,n,n,n,n
CC(=O)NC1=NN(C(C)=O)C(c2ccco2)S1 (configuration not stated),n,x,n,x,n,n,x,x
SMILES,S1P4 antag,NPY Y1 blocker,NPY1 pot ag,NPY Y2 blocker,NPY-Y2 PAM-ag,S1P4 agonist,NPY1 antag conf,NPY2 antag ctr
O=[N+]([O-])c1cccc(-c2noc(COc3ccccc3)n2)c1,n,25,n,x,n,n,n,n
COc1ccc([N+](=O)[O-])cc1N(CC(=O)NCCSc1ccc(C)cc1)S(C)(=O)=O,n,n,n,x,n,n,x,x
COC(=O)c1nn(-c2ccc(OC)cc2)c(=O)cc1O,n,n,n,x,n,n,x,x
Cc1cc(C)c2c3c(oc2n1)C(=O)N(c1cccc(Cl)c1)CC(=O)N3,n,x,n,x,n,n,x,x
Cc1cc(C(=O)CN2C(=O)C(=O)N(CC(C)C)C2=O)c(C)n1-c1ccccc1F,n,n,n,x,n,n,x,x
Cc1c(NC(=O)c2ccc(-c3ccccc3)cc2)cccc1C(=O)O,n,x,n,x,n,n,x,x
CCOC(=O)COc1ccc(S(=O)(=O)N2CCN(c3ccc(OC)cc3)CC2)cc1,n,n,n,x,n,n,x,x
CCCC(c1nnnn1Cc1ccco1)N1CCN(C2CCCC2)CC1 (configuration not stated),n,21.6,n,n,n,n,n,n
Cc1cccc(-c2nsc(SCC(=O)NCC3CCCO3)n2)c1 (configuration not stated),n,30,n,x,n,n,n,n
CN(C)CCCNC(CC(=O)Nc1cccc([N+](=O)[O-])c1)C(=O)O (configuration not stated),n,n,n,n,n,n,x,x
COC(CN1C(=O)C(=O)/C(=C(/O)c2ccccc2)C1c1ccccn1)OC (configuration not stated),n,n,n,x,n,n,x,x
Cc1ccc(C2CC(C(F)(F)F)n3nc(C(=O)Nc4c(C)n(C)n(-c5ccccc5)c4=O)cc3N2)cc1 (configuration not stated),n,n,n,x,n,n,x,x
COc1cccc(NC(=O)c2cc(-c3ccncc3)nc3c(C)cc(C)cc23)c1,n,22,n,x,n,n,28,29
Cc1ccccc1OCC(=O)NNC(=O)CCc1ccccc1,n,n,n,x,n,n,x,x
COC(=O)c1ccc(NC(=O)CN2C(=O)C3C4C=CC(C4)C3C2=O)cc1 (configuration not stated),n,22.6,n,n,n,n,n,n
CCOc1ccc(C(C)=O)cc1CSc1nnc(-c2cccs2)n1CC1CCCO1 (configuration not stated),n,27.3,n,n,n,n,n,n
CC(=O)NC1(c2ccccc2)CCN(c2cc(C)nc(-c3ccccc3)n2)CC1,n,46,n,x,n,n,34,46
Cc1cccc(C(=O)NCCNc2nc3cc(C)c(C)cc3cc2C)c1,n,45,n,x,n,n,29,33
CCCCNc1c(N)n(CC(C)C)c(=O)[nH]c1=O,n,n,n,x,n,n,x,x
C/C(=N\NC(=O)c1ccccc1)c1ccc2c(c1)OCO2,n,n,n,n,n,n,x,x
Cc1cc(NC(=O)c2cc3n(n2)C(C(F)(F)F)CC(c2ccc(Cl)c(Cl)c2)N3)no1 (configuration not stated),n,21.4,n,n,n,n,n,n
COc1ccc(CSc2n[nH]c(C)n2)cc1Br,n,n,n,n,n,n,x,x
CCN(CC)S(=O)(=O)c1cccc(-c2nnc(SCCOc3ccccc3)o2)c1,n,24,n,n,n,n,n,n
COc1ccc(-c2cc(C(F)(F)F)nc(N3CCCCCC3)n2)cc1,n,n,n,n,n,n,x,x
COc1ccc(C(=O)C2CCCN(Cc3cccn3-c3ccccn3)C2)c(OC)c1 (configuration not stated),n,27,n,x,n,n,21,18
Cc1ccccc1OCc1n(CC(=O)OC2CC(C)CCC2C(C)C)c2ccccc2[n+]1C (configuration not stated),n,29,n,x,n,n,36,42
O=C(O)c1cc(-c2ccccc2)n(-c2ccccc2)n1,n,24,n,n,n,n,n,n
